Assay results taken from paper PMC3909687 (Biochimica et biophysica acta, 2012).

Each molecule was assayed against T1, CC1736 (Caulobacter vibrioides, UniProt Q9A7I7) (assay: spin-column desalting separation, lipid extraction, HPLC-UV).
T1 sequence (Q9A7I7 1-148): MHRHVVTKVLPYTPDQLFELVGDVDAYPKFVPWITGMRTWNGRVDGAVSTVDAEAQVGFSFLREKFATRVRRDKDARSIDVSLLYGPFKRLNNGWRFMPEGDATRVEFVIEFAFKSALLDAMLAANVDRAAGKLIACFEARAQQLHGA
Assay type: binding
Outline: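 Protein (2-3 nmol; cytochrome c 8-10 nmol as control) incubated with ligand (0.005–0.27 mM) in 20 mM MES pH 6.4, 100 mM NaCl, 5.0 mM CaCl2, 0.1 mM dodecyl maltoside, 1.0 mM TCEP, 2% ethanol, 45 min, 30 °C. Desalting spin column; protein by Lowry; eluate lipids by reversed-phase HPLC-UV.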

| SMILES | Kd |
| --- | --- |
| COC1=C(OC)C(=O)C(C/C=C(\C)CC/C=C(\C)CCC=C(C)C)=C(C)C1=O [Q3] | 35 ± 16 µM |
| COC1=C(OC)C(=O)C(C/C=C(\C)CCC=C(C)C)=C(C)C1=O [Q2] | 18 ± 2 µM |
| COC1=CC(=O)C(C)=C(C/C=C(\C)CC/C=C(\C)CCC=C(C)C)C1=O [DMQ3] | 140 ± 77 µM |
